The source of these data is ChEMBL document CHEMBL1909611, “Identification and SAR of selective inducible nitric oxide synthase (iNOS) dimerization inhibitors” (Bioorg Med Chem Lett, 2011).

Calls of active or inactive are those of the source. The rule behind the calls is not given here. A value given as a limit tells only on which side of the number the result lay.

The term inhibition denotes the drop in the measured response relative to a control, in per cent. By EC50 is commonly meant the midpoint of the concentration-response curve. As a reminder, the ED50 is the dose that gives a 50% effect, or the effect in half of the subjects. Usually IC50 stands for the concentration that inhibits the measured activity by half. Read a high IC50 as lower potency.

Test [1] deals with T1, Nitric oxide synthase, inducible (Homo sapiens, UniProt P35228). Briefly: Inhibition of human iNOS expressed in human HEK293 cells assessed as nitrite accumulation at 100 uM after 18 hrs by 2,3-diaminonapthalene assay. In kind it is cell-based. The essentials: (§1)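 Transiently transfected cells plated at 5e5 cells/ml; compounds added immediately by pin transfer. Incubated 18 h for nitrite accumulation. Fluorescence (ex 360/em 425 nm) read after raising pH with NaOH (0.12 N final). Values are mean of three experiments with SD. At 100 µM, <50% inhibition is reported as >100.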
T1 sequence (P35228 whole entry): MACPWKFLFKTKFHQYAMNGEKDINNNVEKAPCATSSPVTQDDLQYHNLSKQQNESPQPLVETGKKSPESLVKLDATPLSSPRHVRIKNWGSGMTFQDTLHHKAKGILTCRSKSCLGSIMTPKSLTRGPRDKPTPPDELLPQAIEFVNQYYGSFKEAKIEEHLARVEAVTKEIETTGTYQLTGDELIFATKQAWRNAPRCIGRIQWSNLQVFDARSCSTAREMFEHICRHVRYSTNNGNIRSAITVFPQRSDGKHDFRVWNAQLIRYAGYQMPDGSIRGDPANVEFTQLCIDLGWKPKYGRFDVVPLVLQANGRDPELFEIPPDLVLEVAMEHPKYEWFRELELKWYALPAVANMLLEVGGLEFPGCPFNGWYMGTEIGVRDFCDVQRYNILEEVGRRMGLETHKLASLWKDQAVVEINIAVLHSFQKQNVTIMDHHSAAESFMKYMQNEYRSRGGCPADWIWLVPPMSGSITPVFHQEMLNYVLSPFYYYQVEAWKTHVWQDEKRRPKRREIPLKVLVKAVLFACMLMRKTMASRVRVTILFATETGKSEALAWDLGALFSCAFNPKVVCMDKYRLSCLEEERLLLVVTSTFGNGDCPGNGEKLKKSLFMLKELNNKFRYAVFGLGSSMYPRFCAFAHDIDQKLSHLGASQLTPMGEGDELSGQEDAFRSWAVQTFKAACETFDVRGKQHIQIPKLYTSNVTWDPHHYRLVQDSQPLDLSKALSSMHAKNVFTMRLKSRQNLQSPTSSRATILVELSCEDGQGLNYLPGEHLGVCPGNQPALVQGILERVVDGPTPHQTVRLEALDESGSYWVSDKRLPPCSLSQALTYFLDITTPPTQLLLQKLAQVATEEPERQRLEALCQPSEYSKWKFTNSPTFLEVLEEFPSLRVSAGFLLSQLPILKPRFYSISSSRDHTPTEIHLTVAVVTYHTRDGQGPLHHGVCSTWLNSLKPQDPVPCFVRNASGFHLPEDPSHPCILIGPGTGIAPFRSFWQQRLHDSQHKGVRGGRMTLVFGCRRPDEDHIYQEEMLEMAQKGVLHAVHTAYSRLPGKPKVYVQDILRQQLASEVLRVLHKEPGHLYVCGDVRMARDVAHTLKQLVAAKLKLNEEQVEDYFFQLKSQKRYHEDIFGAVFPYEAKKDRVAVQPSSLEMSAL

For test [2], the target named is T2, Nitric oxide synthase 1 (Homo sapiens, UniProt P29475). Briefly: Inhibition of human nNOS expressed in HEK293 cells assessed as inhibition ionomycin-induced nitric oxide production incubated for 24 hrs measured after 18 hrs of ionomycin challenge by 2,3-diaminonaphthalene assay. It is filed as cell-based. The essentials: (§2)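 Transiently transfected cells plated at 5e5 cells/ml; compounds added immediately by pin transfer. Incubated 24 h with compound, then activated by ionophore (0.8 µM final). Fluorescence (ex 360/em 425 nm) read after raising pH with NaOH (0.12 N final). Values are mean of three experiments with SD. At 100 µM, <50% inhibition is reported as >100.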
T2 sequence (P29475 whole entry): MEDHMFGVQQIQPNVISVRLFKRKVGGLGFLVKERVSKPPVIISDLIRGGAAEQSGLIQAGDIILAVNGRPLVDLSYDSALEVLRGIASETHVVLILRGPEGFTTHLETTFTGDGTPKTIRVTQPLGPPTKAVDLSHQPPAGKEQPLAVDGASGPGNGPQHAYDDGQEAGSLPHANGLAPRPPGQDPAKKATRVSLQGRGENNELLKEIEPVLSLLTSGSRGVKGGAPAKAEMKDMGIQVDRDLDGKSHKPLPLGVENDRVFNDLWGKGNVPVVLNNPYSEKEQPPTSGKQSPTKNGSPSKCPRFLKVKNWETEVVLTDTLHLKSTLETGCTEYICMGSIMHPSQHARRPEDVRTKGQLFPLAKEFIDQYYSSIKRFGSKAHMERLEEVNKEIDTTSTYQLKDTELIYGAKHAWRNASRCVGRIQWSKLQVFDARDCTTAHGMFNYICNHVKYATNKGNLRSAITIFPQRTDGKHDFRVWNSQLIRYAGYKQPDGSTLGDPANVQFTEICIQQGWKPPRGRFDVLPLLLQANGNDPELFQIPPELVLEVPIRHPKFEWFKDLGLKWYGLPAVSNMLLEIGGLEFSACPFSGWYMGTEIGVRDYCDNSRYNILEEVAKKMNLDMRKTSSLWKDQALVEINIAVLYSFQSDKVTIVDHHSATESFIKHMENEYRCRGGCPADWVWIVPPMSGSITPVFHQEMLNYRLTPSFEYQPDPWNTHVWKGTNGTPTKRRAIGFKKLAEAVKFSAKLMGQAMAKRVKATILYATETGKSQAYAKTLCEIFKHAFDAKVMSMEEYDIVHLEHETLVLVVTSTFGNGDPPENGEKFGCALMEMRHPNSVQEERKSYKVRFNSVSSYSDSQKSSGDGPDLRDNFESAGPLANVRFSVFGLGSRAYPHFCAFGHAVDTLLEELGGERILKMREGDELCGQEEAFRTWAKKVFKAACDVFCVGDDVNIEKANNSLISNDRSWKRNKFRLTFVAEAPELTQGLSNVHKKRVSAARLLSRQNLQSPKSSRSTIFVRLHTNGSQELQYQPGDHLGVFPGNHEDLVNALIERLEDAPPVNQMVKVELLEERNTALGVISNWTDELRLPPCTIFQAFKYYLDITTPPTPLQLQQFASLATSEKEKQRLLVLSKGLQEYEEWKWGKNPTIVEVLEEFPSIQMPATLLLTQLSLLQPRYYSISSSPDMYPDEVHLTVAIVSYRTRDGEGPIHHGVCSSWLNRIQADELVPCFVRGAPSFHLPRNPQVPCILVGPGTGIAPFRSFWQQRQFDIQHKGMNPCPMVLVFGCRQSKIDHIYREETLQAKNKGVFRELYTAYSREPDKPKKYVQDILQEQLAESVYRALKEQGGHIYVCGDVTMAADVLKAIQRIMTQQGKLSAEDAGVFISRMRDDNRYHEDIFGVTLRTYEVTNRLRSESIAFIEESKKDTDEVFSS

For test [3], the target named is T1, Nitric oxide synthase, inducible. Briefly: Inhibition of human iNOS expressed in human HEK293 cells assessed as nitrite accumulation after 18 hrs by 2,3-diaminonapthalene assay. It is filed as cell-based. An outline of the steps:
as §1

The next test has as its target T3, Nitric oxide synthase 3 (Homo sapiens, UniProt P29474).
T3 sequence (P29474 whole entry): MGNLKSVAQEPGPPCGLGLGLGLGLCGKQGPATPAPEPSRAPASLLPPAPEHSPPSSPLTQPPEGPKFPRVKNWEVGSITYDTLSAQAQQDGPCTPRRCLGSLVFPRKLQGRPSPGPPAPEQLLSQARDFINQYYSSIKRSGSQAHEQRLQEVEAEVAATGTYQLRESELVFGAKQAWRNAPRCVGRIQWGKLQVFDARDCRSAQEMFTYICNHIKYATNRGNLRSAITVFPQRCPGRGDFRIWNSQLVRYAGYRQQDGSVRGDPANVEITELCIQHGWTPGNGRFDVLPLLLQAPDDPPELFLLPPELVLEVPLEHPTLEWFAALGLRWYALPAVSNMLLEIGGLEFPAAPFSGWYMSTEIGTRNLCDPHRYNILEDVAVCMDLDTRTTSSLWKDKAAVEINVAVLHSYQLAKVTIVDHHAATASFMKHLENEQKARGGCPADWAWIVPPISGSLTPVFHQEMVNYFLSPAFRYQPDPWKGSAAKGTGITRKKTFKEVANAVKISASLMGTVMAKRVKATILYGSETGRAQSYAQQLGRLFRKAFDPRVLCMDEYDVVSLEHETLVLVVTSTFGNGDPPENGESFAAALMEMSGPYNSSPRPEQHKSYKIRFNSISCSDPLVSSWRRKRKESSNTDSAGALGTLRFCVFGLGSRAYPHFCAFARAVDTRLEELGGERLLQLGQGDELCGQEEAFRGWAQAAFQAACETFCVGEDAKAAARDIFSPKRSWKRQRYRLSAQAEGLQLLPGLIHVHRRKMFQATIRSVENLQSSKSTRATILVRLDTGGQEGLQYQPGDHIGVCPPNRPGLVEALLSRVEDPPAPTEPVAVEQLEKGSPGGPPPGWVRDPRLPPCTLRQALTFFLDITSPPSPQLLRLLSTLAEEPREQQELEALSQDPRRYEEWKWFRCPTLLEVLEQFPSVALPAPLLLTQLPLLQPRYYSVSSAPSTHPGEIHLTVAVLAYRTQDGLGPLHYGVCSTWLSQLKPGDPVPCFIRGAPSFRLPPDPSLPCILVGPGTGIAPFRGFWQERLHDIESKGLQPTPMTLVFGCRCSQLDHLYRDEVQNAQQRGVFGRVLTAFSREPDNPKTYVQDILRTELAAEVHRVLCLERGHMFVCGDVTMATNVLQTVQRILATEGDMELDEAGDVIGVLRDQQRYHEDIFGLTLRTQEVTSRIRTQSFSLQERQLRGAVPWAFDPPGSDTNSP
Briefly: Inhibition of human eNOS expressed in HEK293 cells assessed as inhibition A23187-induced nitric oxide production incubated for 24 hrs measured after 18 hrs of A23187 challenge by 2,3-diaminonaphthalene assay. It is filed as cell-based. The essentials: as §2

Test [4] concerns the target T4, Nitric oxide synthase 3 (Homo sapiens) (UniProt P29474).
T4 sequence (whole entry): T3 sequence (P29474 whole entry)
Briefly: Inhibition of human eNOS expressed in HEK293 cells assessed as inhibition A23187-induced nitric oxide production at 100 uM incubated for 24 hrs measured after 18 hrs of A23187 challenge by 2,3-diaminonaphthalene assay. In kind it is cell-based. An outline of the steps:
as §2

For test [5], the target named is T2, Nitric oxide synthase 1. The test is described as follows: Inhibition of human nNOS expressed in HEK293 cells assessed as inhibition ionomycin-induced nitric oxide production at 100 uM incubated for 24 hrs measured after 18 hrs of ionomycin challenge by 2,3-diaminonaphthalene assay. It is filed as cell-based. An outline of the steps:
as §2

The test system of test [6] is Rattus norvegicus. The test is described as follows: Antiinflammatory activity in Lewis rat assessed as inhibition of carrageenan-induced edema at 3 to 30 mg/kg, po administered 15 mins before carrageenan challenge measured after 5 hrs. It is filed as functional, organism-based.
For test [7], the system named is Rattus norvegicus. The test is described as follows: Analgesic activity in po dosed Lewis rat post operative brennan model assessed as incison-induced paw weight bearing response after 30 to 120 mins. It is filed as functional, organism-based.
Test [8] deals with Rattus norvegicus. The test is described as follows: Antiinflammatory activity in Lewis rat assessed as inhibition of carrageenan-induced thermal hyperalgesia at 3 to 30 mg/kg, po administered 15 mins before carrageenan challenge measured after 5 hrs. It is filed as functional, organism-based.
Test [9] deals with Rattus norvegicus. The test is described as follows: Antiinflammatory activity in po dosed Lewis rat endotoxemia model assessed as inhibition of LPS-induced plasma nitrate accumulation after 6 hrs. It is filed as functional.
Test [10] addresses T1, Nitric oxide synthase, inducible. The test is described as follows: Inhibition of human iNOS.
Test [11] has as its target T5, Nitric oxide synthase, inducible (Mus musculus) (UniProt P29477).
T5 sequence (whole entry): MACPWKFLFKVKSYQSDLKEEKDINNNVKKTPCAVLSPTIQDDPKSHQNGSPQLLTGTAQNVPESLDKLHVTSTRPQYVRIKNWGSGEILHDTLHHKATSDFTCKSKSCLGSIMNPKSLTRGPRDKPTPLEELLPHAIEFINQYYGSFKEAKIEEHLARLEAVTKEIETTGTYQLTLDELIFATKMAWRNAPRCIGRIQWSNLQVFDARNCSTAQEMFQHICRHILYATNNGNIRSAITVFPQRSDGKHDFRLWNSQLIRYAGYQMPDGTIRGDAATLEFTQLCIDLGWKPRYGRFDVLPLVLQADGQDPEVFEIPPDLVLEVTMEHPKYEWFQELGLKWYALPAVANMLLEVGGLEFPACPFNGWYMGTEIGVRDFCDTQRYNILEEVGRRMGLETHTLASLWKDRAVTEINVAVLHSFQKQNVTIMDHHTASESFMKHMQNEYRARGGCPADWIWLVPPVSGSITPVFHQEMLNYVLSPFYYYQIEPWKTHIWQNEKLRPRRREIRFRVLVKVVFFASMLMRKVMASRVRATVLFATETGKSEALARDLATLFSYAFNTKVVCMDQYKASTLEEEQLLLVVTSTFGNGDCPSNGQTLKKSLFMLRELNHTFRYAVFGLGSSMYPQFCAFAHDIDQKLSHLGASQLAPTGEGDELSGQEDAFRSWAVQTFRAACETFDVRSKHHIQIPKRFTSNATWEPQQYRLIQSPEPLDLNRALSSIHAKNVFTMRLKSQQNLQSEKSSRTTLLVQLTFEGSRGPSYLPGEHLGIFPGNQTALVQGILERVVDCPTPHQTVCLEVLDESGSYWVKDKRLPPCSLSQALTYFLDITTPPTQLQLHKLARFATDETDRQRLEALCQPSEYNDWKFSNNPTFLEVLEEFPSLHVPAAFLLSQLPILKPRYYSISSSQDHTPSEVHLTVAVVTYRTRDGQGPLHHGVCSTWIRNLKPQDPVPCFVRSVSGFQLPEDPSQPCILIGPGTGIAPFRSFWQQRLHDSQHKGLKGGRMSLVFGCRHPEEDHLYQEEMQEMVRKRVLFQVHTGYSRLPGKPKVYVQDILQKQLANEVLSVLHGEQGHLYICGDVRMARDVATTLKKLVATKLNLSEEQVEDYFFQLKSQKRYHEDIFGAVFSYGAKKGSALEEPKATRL
Briefly: Inhibition of IFN-gamma/LPS-induced iNOS dimerization in mouse RAW264.7 cells by Western blot analysis. It is filed as cell-based. The essentials: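 RAW 264.7 cells seeded at 1.8 × 10⁶ cells/well and incubated 5 h. Then stimulated overnight with murine IFN-γ (100 U/mL final) and LPS (2 µg/mL final) plus 10 µM compound or vehicle (0.1% DMSO final). Lysates protein-normalized, run on 4–20% Tris–glycine gel under low-temperature SDS–PAGE in a cold room. Blotted with mouse anti-iNOS, read by infrared imaging.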

`CN(CCCNCc1ccncc1)c1nc(-n2ccnc2)ns1`: the inhibition (in [1]; in test [4]; at Nitric oxide synthase 1 [5]) was less than 50% in each case. Also, the EC50 (at Nitric oxide synthase 1 [2]; in test [3]; at Nitric oxide synthase 3) was more than 100 µM each time.
As to `CN(CCCNCc1ccc2[nH]ccc2c1)c1nc(-n2ccnc2)ns1`, the inhibition (in test [1]; in test [4]; on Nitric oxide synthase 1 [5]) was less than 50% throughout. The EC50 (at Nitric oxide synthase 1 [2]; in test [3]; at Nitric oxide synthase 3) was more than 100 µM in each case.
In the case of `Cc1cc(C(=O)NCCN(C)Cc2ccc3c(c2)OCO3)nc(-n2ccnc2)n1`, the inhibition (in [1]; in test [4]; at Nitric oxide synthase 1 [5]) was less than 50% throughout. The EC50 (on Nitric oxide synthase 1 [2]; in test [3]; at Nitric oxide synthase 3) was more than 100 µM each time.
Take `CN(CCCNCc1ccc(F)c(F)c1)c1nc(-n2ccnc2)ns1`: the inhibition (in test [1]; in [4]; at Nitric oxide synthase 1 [5]) was less than 50% each time. Further, the EC50 (on Nitric oxide synthase 1 [2]; in test [3]; at Nitric oxide synthase 3) was more than 100 µM each time.
As to `Cc1cc(C(C)(C)NCCNCc2ccc3c(c2)OCO3)nc(-n2ccnc2)n1`, the inhibition entry in the test with Rattus norvegicus [6] and in the test on Rattus norvegicus [8] was “Active” throughout. In the test with Rattus norvegicus [7], the outcome was Active. Further, the results for the EC50 (on Nitric oxide synthase 1 [2]; in test [3]; at Nitric oxide synthase 3) were more than 100 µM, 2.3 µM and more than 100 µM, respectively. Besides, the inhibition (in test [4]; on Nitric oxide synthase 1 [5]) was less than 50% each time. Also, in the test on Rattus norvegicus [9], the ED50 is 9.3 mg/kg.
For `Cc1cc(N(C)CCCNCc2ccc3c(c2)OCO3)nc(-n2cccc2)n1`, the IC50 in [10] is more than 100000 nM. The inhibition entry in [11] was “inactive”.
`CN(CCCNCc1ccc2c(c1)OCO2)c1nc(-n2ccnc2)ns1` [KD7040]: the EC50 is 17.3 µM at Nitric oxide synthase 1 [2], 0.008 µM in test [3] and more than 100 µM at Nitric oxide synthase 3. The compound further showed an IC50 in test [10] of 7 nM. In [11], the inhibition result is “Active”.
For the compound `O=C(O)CN(CCCNCc1ccc2c(c1)OCO2)c1nc(-n2ccnc2)ns1`, the inhibition (in test [1]; in [4]; on Nitric oxide synthase 1 [5]) was less than 50% each time. The EC50 (on Nitric oxide synthase 1 [2]; in test [3]; on Nitric oxide synthase 3) was more than 100 µM throughout.
Consider `CN(C)C(=O)CN(CCCNCc1ccc2c(c1)OCO2)c1nc(-n2ccnc2)ns1`, for which the EC50 on Nitric oxide synthase 1 [2] was more than 100 µM; in [3], 0.08 µM; at Nitric oxide synthase 3 it was more than 100 µM. Further, the inhibition (in test [4]; at Nitric oxide synthase 1 [5]) was less than 50% throughout.
Turning to `CN(CCCNCc1ccccc1)c1nc(-n2ccnc2)ns1`, the inhibition (in [1]; in test [4]; on Nitric oxide synthase 1 [5]) was less than 50% throughout. Besides, the EC50 (on Nitric oxide synthase 1 [2]; in test [3]; on Nitric oxide synthase 3) was more than 100 µM each time. In [10], the IC50 was more than 100000 nM. In addition, the inhibition result in test [11] is “Active”.
In [10], `Cc1cc(N(C)CCCNCc2ccc3c(c2)OCO3)nc(-n2ccnc2)n1` yielded an IC50 of 10 nM. For the same compound, in test [11], the inhibition entry was “Active”.
As for `CN(CCCNC(=O)c1ccc2c(c1)OCO2)c1nc(-n2ccnc2)ns1`, the EC50 at Nitric oxide synthase 1 [2] was more than 100 µM; in [3], 6.3 µM; at Nitric oxide synthase 3 it was more than 100 µM. For the same compound, the inhibition (in test [4]; at Nitric oxide synthase 1 [5]) was less than 50% throughout.
